From ChEMBL document CHEMBL1240515, “Discovery of mitogen-activated protein kinase-interacting kinase 1 inhibitors by a comprehensive fragment-oriented virtual screening approach” (J Med Chem, 2010)
Values belong to the compound of their own block, whether it stands above or below them.

Experiments:
[1] = target: T1, MAP kinase-interacting serine/threonine-protein kinase 2 (Homo sapiens, UniProt Q9HBH9); assay: Inhibition of MNK2
[2] = target: T2, MAP kinase-interacting serine/threonine-protein kinase 1 (Homo sapiens, UniProt Q9BUB5); assay: Inhibition of MNK1
Target sequence in this assay (Q9BUB5 whole entry): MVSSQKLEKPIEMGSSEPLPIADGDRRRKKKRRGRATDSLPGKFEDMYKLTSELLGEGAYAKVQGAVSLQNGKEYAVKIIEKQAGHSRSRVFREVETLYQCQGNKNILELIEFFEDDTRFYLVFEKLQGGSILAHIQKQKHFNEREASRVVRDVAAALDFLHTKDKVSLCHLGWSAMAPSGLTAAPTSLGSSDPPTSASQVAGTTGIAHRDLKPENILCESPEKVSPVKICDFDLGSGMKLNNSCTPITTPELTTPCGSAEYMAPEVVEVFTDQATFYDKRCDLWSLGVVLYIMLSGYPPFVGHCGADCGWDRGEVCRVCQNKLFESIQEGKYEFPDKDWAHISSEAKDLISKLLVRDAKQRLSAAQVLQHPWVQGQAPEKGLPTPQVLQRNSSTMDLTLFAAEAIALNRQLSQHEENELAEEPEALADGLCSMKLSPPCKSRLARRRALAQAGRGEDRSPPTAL

[3] = target: Epidermal growth factor receptor (Homo sapiens) (UniProt P00533); assay: Inhibition of EGFR at 5 uM
Summary of the method: (§1)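 Single-concentration panel run at an outside kinase screening provider. The compound was tested at 5 μM in duplicate.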

[4] = test system: Serine/threonine-protein kinase B-raf (Homo sapiens), P15056 [V600E]; assay: Inhibition of B-RAFV600E at 5 uM; summary of the method: as §1
[5] = target: Mitogen-activated protein kinase 14 (Homo sapiens) (UniProt Q16539); assay: Inhibition of p38alpha at 5 uM; summary of the method: as §1
[6] = target: Insulin-like growth factor 1 receptor (Homo sapiens) (UniProt P08069); assay: Inhibition of IGF1R at 5 uM; summary of the method: as §1
[7] = target: Serine/threonine-protein kinase pim-2 (Homo sapiens) (UniProt Q9P1W9); assay: Inhibition of PIM2 at 5 uM; summary of the method: as §1
[8] = target: Hepatocyte growth factor receptor (Homo sapiens) (UniProt P08581); assay: Inhibition of MET at 5 uM; summary of the method: as §1
[9] = target: Serine/threonine-protein kinase 4 (Homo sapiens) (UniProt Q13043); assay: Inhibition of MST1 at 5 uM; summary of the method: as §1
[10] = target: Casein kinase I isoform alpha (Homo sapiens) (UniProt P48729); assay: Inhibition of CK1alpha1 at 5 uM; summary of the method: as §1
[11] = target: Receptor-type tyrosine-protein kinase FLT3 (Homo sapiens) (UniProt P36888); assay: Inhibition of FLT3 at 5 uM; summary of the method: as §1
[12] = target: Inhibitor of nuclear factor kappa-B kinase subunit beta (Homo sapiens) (UniProt O14920); assay: Inhibition of IKK-beta at 5 uM; summary of the method: as §1
[13] = target: Serine/threonine-protein kinase pim-1 (Homo sapiens) (UniProt P11309); assay: Inhibition of PIM1 at 5 uM; summary of the method: as §1
[14] = target: Serine/threonine-protein kinase Sgk1 (Homo sapiens) (UniProt O00141); assay: Inhibition of SGK1 at 5 uM; summary of the method: as §1
[15] = target: NUAK family SNF1-like kinase 1 (Homo sapiens) (UniProt O60285); assay: Inhibition of ARK5 at 5 uM; summary of the method: as §1
[16] = target: Dual specificity mitogen-activated protein kinase kinase 1 (Homo sapiens) (UniProt Q02750); assay: Inhibition of MEK1 at 5 uM; summary of the method: as §1
[17] = target: T2, MAP kinase-interacting serine/threonine-protein kinase 1; assay: Inhibition of MNK1 at 5 uM
Summary of the method: (§2)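 Recombinant MNK1 (4 μg/mL) or MNK2 (0.7 μg/mL) final. Reaction contained 100 μM ATP and 300 μM eIF4E-derived peptide, run 60 min at 30 °C. ADP was detected by resorufin fluorescence. Tested at 5 μM in duplicate.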
Target sequence in this assay (Q9BUB5 whole entry, looked up): as the sequence (Q9BUB5 whole entry) above

[18] = target: 3-phosphoinositide-dependent protein kinase 1 (Homo sapiens) (UniProt O15530); assay: Inhibition of PDK1 at 5 uM
[19] = target: Tyrosine-protein kinase JAK2 (Homo sapiens) (UniProt O60674); assay: Inhibition of JAK2 at 5 uM; summary of the method: as §1
[20] = target: Mast/stem cell growth factor receptor Kit (Homo sapiens) (UniProt P10721); assay: Inhibition of KIT at 5 uM; summary of the method: as §1
[21] = target: Platelet-derived growth factor receptor alpha (Homo sapiens) (UniProt P16234); assay: Inhibition of PDGFRalpha at 5 uM; summary of the method: as §1
[22] = target: Ribosomal protein S6 kinase alpha-1 (Homo sapiens) (UniProt Q15418); assay: Inhibition of RPS6KA1 at 5 uM; summary of the method: as §1
[23] = target: Fibroblast growth factor receptor 1 (Homo sapiens) (UniProt P11362); assay: Inhibition of FGFR1 at 5 uM; summary of the method: as §1
[24] = target: Dual specificity tyrosine-phosphorylation-regulated kinase 1A (Homo sapiens) (UniProt Q13627); assay: Inhibition of DYRK1A at 5 uM; summary of the method: as §1
[25] = target: RAC-alpha serine/threonine-protein kinase (Homo sapiens) (UniProt P31749); assay: Inhibition of AKT1 at 5 uM; summary of the method: as §1
[26] = target: Mitogen-activated protein kinase 3 (Homo sapiens) (UniProt P27361); assay: Inhibition of ERK1 at 5 uM; summary of the method: as §1
[27] = target: Focal adhesion kinase 1 (Homo sapiens) (UniProt Q05397); assay: Inhibition of FAK at 5 uM; summary of the method: as §1
[28] = target: T1, MAP kinase-interacting serine/threonine-protein kinase 2; assay: Inhibition of MNK2 at 5 uM; summary of the method: as §2

Sequence of Epidermal growth factor receptor (Homo sapiens) (P00533 whole entry): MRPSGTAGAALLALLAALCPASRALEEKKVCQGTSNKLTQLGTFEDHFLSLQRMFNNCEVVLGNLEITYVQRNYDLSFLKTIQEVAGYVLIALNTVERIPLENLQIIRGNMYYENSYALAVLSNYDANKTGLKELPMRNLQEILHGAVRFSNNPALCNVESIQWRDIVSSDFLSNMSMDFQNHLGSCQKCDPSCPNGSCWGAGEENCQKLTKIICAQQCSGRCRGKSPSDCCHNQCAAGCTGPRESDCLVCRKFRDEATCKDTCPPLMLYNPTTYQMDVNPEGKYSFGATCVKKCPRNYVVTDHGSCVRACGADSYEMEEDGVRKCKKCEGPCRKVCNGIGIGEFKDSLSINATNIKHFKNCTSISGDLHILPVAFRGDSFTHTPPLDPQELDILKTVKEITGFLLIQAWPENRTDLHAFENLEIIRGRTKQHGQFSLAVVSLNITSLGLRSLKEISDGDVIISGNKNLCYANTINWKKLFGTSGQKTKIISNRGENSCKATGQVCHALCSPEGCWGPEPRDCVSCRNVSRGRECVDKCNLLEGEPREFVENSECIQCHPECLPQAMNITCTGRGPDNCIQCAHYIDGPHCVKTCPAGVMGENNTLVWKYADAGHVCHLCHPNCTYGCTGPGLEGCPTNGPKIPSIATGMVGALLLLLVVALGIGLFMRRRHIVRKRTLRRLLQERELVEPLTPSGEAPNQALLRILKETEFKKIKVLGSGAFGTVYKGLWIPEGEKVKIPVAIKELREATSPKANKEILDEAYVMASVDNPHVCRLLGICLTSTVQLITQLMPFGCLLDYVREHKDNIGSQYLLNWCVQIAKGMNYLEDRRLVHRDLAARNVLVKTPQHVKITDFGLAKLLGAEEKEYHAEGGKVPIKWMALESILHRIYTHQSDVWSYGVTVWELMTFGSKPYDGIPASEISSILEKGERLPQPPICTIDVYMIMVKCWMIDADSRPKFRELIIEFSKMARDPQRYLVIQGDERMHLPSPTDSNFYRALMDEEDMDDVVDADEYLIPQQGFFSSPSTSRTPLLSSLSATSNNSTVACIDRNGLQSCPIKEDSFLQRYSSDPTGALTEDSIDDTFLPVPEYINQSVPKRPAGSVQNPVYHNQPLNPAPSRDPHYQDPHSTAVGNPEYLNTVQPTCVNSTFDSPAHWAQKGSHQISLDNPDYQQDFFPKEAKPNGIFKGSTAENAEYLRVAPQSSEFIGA
Sequence of Receptor-type tyrosine-protein kinase FLT3 (Homo sapiens) (P36888 whole entry): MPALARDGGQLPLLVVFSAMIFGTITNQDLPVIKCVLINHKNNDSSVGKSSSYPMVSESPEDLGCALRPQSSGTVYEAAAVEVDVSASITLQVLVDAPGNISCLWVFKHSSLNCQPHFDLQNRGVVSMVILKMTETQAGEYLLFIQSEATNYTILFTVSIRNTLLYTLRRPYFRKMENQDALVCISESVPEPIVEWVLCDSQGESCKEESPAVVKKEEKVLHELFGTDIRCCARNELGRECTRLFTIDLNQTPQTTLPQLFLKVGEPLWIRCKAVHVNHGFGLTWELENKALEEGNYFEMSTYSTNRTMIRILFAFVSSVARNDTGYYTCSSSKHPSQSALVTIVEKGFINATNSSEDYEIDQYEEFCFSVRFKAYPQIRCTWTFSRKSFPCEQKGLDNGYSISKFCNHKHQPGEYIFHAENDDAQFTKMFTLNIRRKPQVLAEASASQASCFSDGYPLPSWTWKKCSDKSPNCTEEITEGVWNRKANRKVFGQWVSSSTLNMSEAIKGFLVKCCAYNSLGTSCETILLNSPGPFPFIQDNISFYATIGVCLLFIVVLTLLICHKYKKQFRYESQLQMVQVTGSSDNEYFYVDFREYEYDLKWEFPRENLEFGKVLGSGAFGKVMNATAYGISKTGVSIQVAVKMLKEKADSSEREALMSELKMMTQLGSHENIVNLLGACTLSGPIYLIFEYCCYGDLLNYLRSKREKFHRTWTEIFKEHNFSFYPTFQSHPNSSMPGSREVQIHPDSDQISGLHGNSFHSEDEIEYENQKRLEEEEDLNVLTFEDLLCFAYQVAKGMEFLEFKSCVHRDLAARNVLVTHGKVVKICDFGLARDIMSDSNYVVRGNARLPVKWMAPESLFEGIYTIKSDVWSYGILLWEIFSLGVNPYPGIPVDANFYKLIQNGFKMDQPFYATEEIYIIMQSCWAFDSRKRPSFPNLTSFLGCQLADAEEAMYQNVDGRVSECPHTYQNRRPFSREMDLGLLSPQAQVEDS
Sequence of Mast/stem cell growth factor receptor Kit (Homo sapiens) (P10721 whole entry): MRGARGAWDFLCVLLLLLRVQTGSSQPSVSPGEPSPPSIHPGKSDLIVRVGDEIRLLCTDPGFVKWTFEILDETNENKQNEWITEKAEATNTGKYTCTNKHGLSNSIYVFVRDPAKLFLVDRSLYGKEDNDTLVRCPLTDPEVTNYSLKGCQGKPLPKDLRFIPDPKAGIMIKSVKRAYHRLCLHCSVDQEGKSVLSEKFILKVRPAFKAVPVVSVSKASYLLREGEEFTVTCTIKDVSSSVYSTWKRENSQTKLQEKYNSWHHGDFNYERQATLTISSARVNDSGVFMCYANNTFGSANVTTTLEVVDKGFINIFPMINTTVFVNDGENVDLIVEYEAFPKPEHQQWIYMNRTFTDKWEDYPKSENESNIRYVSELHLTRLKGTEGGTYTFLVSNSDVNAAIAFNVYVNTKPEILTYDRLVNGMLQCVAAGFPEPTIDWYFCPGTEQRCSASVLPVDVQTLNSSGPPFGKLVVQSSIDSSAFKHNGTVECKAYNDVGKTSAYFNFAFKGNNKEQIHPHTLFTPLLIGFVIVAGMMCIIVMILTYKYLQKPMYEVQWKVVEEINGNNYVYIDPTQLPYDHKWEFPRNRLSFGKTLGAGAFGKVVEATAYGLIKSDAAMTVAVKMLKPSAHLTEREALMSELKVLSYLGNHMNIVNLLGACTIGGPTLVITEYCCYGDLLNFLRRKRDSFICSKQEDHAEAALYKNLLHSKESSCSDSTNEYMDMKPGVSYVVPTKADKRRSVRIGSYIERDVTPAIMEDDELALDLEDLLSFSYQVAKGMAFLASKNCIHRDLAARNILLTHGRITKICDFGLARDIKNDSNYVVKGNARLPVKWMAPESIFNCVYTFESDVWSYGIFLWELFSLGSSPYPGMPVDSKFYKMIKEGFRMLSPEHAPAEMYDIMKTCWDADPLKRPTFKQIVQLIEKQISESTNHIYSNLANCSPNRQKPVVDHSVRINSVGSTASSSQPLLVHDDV
Sequence of Fibroblast growth factor receptor 1 (Homo sapiens) (P11362 22-822 limits assumed): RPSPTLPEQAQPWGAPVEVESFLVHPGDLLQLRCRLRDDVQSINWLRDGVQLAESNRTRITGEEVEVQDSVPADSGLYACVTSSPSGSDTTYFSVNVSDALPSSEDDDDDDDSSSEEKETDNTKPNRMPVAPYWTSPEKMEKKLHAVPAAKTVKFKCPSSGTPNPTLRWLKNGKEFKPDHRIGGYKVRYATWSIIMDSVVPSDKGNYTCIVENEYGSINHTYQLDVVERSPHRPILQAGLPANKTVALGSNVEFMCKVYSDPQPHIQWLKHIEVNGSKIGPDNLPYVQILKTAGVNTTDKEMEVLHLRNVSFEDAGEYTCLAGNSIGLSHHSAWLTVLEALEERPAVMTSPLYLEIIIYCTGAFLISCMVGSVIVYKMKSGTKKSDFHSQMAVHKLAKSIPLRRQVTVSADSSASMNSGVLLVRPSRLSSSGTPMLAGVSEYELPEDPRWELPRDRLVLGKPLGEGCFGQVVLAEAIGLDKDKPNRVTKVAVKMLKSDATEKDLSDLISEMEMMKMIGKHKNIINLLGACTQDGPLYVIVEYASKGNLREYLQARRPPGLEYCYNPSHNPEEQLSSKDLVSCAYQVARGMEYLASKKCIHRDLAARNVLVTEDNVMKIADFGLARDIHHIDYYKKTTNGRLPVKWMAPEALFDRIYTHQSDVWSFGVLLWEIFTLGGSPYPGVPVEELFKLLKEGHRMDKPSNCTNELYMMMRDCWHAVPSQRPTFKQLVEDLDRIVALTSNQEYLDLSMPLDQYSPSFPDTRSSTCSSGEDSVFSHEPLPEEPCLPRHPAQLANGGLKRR
Sequence of 3-phosphoinositide-dependent protein kinase 1 (Homo sapiens) (O15530 whole entry, looked up): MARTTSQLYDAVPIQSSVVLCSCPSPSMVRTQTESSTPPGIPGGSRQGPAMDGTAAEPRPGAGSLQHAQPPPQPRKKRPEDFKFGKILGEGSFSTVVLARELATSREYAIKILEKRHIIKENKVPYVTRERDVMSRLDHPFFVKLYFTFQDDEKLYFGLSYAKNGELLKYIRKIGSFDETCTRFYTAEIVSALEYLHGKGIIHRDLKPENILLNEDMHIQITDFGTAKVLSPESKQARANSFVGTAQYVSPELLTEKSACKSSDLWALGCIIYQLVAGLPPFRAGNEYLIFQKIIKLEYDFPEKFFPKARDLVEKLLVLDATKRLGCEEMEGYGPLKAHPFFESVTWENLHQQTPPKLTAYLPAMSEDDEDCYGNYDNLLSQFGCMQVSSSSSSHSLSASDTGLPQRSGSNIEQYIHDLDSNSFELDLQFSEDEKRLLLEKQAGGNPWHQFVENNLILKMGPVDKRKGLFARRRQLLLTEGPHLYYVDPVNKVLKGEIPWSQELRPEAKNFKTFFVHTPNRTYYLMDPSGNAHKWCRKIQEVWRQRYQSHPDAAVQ

Structure (SMILES): c1cc(-c2cnc3sc(NCC4CC4)nn23)ccn1
IC50 [2]: 1710 nM

Structure (SMILES): CNc1cc2c(Nc3cccc(Br)c3)ncnc2cn1
IC50 [2]: 1700 nM

Structure (SMILES): c1ccc2cc(Nc3ncnc4[nH]ncc34)ccc2c1
IC50 [2]: 1350 nM

Structure (SMILES): CNc1ccc2ncc(-c3ccc(F)cc3)n2n1
IC50 [2]: 4050 nM

Structure (SMILES): OCCCNc1ccc2ncc(-c3ccccc3F)n2n1
IC50 [2]: 3240 nM

Structure (SMILES): O=c1[nH]cnc2cc3n[nH]cc3cc12
IC50 [2]: 8170 nM

Structure (SMILES): c1ccc(-c2cnc3ccc(NCCc4ccccn4)nn23)cc1
IC50 [2]: 4280 nM

Structure (SMILES): c1cnn2c(-c3ccncc3)cnc2c1
IC50 [2]: 3800 nM

Structure (SMILES): CC(C)CNc1nn2c(-c3ccncc3)cnc2s1
IC50 [2]: 6180 nM

Structure (SMILES): NC(=O)c1ccc(-c2cc(-c3ccccc3)cnc2N)cc1
IC50 [2]: 5150 nM

Structure (SMILES): Brc1ccc(Nc2ncnc3[nH]ncc23)cc1
IC50 [2]: 1560 nM

Structure (SMILES): COCCNc1ccc2ncc(-c3ccc(F)cc3)n2n1
IC50 [2]: 4090 nM

Structure (SMILES): CNc1ccc2ncc(-c3cccc(O)c3)n2n1
IC50 [2]: 1530 nM

Structure (SMILES): OCCNc1ccc2ncc(-c3ccc(Cl)cc3)n2n1
IC50 [2]: 2930 nM

Structure (SMILES): OCCCNc1ccc2ncc(-c3ccc(F)cc3)n2n1
IC50 [2]: 2410 nM

Structure (SMILES): COCCNc1ccc2ncc(-c3ccc(Cl)cc3)n2n1
IC50 [2]: 1620 nM

Structure (SMILES): c1cc(-c2cc(C3CCNCC3)n[nH]2)ccn1
inhibition [3]: 1%
inhibition [4]: 9%
inhibition [5]: 2%
inhibition [6]: 3%
inhibition [7]: 1%
inhibition [8]: 1%
inhibition [9]: 0%
inhibition [10]: 10%
inhibition [11]: 0%
inhibition [12]: 6%
inhibition [13]: 4%
inhibition [14]: 7%
inhibition [15]: 3%
inhibition [16]: 5%
inhibition [17]: 87%
inhibition [18]: 0%
inhibition [19]: 0%
inhibition [20]: 7%
inhibition [21]: 1%
inhibition [22]: 11%
inhibition [23]: 8%
inhibition [24]: 0%
inhibition [25]: 0%
inhibition [26]: 0%
inhibition [27]: 15%

Structure (SMILES): Brc1cccc(Nc2ncnc3cc4nc[nH]c4cc23)c1
IC50 [2]: 2800 nM

Structure (SMILES): CCNc1nc(C)c(-c2ccnc(Nc3ccc(N4CCNCC4)cc3)n2)s1
inhibition [28]: 80%
inhibition [17]: 97%

The remaining lines, values ahead:

IC50 [1]: 575 nM
IC50 [2]: 646 nM
Structure (SMILES): c1cc(-c2cc(C3CCNCC3)[nH]n2)ccn1

IC50 [2]: 630 nM
Structure (SMILES): COc1cc2ncnc(Nc3cccc(Br)c3)c2cc1OC

IC50 [2]: 1090 nM
Structure (SMILES): Fc1cccc(Nc2ncnc3n[nH]cc23)c1

IC50 [2]: 1030 nM
Structure (SMILES): Fc1ccc(Nc2ncnc3[nH]cnc23)cc1

IC50 [2]: 850 nM
Structure (SMILES): COC(=O)c1ccc(Nc2[nH]cnc3ncnc2-3)cc1

IC50 [2]: 530 nM
Structure (SMILES): COc1cc2ncnc(Nc3cccc(Cl)c3)c2cc1OC [TYRPHOSTIN AG-1478]

IC50 [2]: 160 nM
Structure (SMILES): NC(=O)c1ccc(Nc2ncnc3[nH]cnc23)cc1

IC50 [2]: 120 nM
Structure (SMILES): COc1cc2ncnc(Nc3cc(Br)c(O)c(Br)c3)c2cc1OC

IC50 [2]: 580 nM
Structure (SMILES): Clc1ccc(Nc2ncnc3[nH]ncc23)cc1
